Experimental data from ChEMBL document CHEMBL4393721 (Eur J Med Chem, 2019).
Calls of active or inactive are those of the source. The rule behind the calls is not given here.

How the values were obtained:
[1] = Induction of apoptosis in TNFalpha-treated human HepG2 cells assessed as normal cells at 2 uM incubated for 10 hrs by FITC Annexin V and propidium iodide staining based flow cytometric analysis (reference value: 88.37%); type: cell-based; conditions: read-out: Activity
Procedure, shortened: (§1)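 HepG2 cells grown in DMEM with 10% FBS were treated for 10 hr with compound (2 μM) plus TNFα (20 ng/mL). Cells were collected in binding buffer, stained with FITC-Annexin V and propidium iodide at room temperature, and analysed by flow cytometry. Quadrants as labelled: UL necrotic, UR viable apoptotic, LR non-viable apoptotic, LL normal.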

[2] = biological target: T1, Nuclear receptor subfamily 4immunitygroup A member 1 (Homo sapiens, UniProt P22736); assay: Binding affinity to GFP-Nur77 (unknown origin) expressed in human HepG2 cells cotransfected with mCherry-p62/SQSTM1 assessed as co-localization with p62/SQSTM1 in cytoplasm in presence of TNFalpha by DAPI staining based confocal microscopic analysis; type: cell-based
T1 sequence (P22736 whole entry): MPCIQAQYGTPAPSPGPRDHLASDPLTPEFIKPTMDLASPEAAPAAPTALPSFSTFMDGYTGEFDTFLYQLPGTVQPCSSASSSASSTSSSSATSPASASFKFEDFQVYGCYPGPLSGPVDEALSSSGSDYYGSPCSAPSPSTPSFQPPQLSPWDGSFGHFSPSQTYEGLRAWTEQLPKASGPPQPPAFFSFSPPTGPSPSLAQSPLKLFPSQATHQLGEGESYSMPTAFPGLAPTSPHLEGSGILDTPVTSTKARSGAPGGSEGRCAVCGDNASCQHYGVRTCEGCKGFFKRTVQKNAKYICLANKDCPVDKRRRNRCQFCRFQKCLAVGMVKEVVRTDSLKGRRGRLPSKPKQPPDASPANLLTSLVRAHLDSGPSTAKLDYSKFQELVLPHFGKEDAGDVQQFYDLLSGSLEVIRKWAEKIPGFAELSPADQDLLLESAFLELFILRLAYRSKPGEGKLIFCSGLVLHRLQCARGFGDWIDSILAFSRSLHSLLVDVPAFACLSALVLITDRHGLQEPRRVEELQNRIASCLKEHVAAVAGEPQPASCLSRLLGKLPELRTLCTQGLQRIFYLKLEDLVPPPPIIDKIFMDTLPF
Procedure, shortened: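 HepG2 cells were transfected with GFP-Nur77 and mCherry-p62/SQSTM1, then treated with TNFα plus compound. Cells were fixed in paraformaldehyde, with nuclei counterstained by DAPI (1:10000). Nur77–p62 colocalization was imaged by fluorescence or LSM-510 confocal microscopy.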

[3] = biological target: T1, Nuclear receptor subfamily 4immunitygroup A member 1; assay: Binding affinity to recombinant human N-terminal His-tagged Nur77 LBD (367 to 598 residues) expressed in Escherichia coli BL21(DE3) incubated for 30 secs by fluorescence quenching assay
HepG2 [4] = assay: Antiinflammatory activity in human HepG2 cells assessed as inhibition of TNFalpha-induced IkappaBalpha degradation at 2 uM pretreated for 1 hr followed by TNFalpha addition and measured after 30 mins by Western blot analysis; type: functional, cell-based
Procedure, shortened: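 HepG2 cells grown in DMEM with 10% FBS were exposed to compound for 1 hr and to TNFα (20 ng/mL) for 30 min. Lysates were run on 10% SDS-PAGE and immunoblotted for IκBα with ECL detection. Band grey values were quantified by densitometry. Data are mean ± SEM of three independent experiments.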

[5] = biological target: T1, Nuclear receptor subfamily 4immunitygroup A member 1; assay: Binding affinity to Myc-Nur77 (unknown origin) expressed in human HepG2 cells co-transfected with Flag tagged TRAF2 assessed as effect on protein interaction with TRAF2 at 2 uM incubated for 1 hr in presence of TNFalpha by co-immunoprecipitation assay; type: cell-based
Procedure, shortened: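 HepG2 cells were transfected with Myc-Nur77 and Flag-TRAF2, then treated for 1 hr with compound (2 μM) plus TNFα (20 ng/mL). Lysis buffer was 10 mM Tris pH 7.4, 150 mM NaCl, 1% Triton X-100, 5 mM EDTA and protease inhibitors. Lysate was incubated with 1 μg antibody for 2 hr at 4 °C, pulled down with protein A/G sepharose, washed, and read by Western blot.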

HepG2 [6] = assay: Induction of apoptosis in TNFalpha-treated human HepG2 cells assessed as PARP cleavage at 2 uM incubated for 10 hrs by Western blot analysis; type: cell-based; conditions: hepg2, 10 h
HepG2 [7] = assay: Induction of apoptosis in TNFalpha-treated human HepG2 cells assessed as non-viable apoptotic cells at 2 uM incubated for 10 hrs by FITC Annexin V and propidium iodide staining based flow cytometric analysis (reference value: 6.65%); type: cell-based; conditions: hepg2, 10 h; procedure, shortened: as §1
HepG2 [8] = assay: Induction of apoptosis in TNFalpha-treated human HepG2 cells assessed as viable apoptotic cells at 2 uM incubated for 10 hrs by FITC Annexin V and propidium iodide staining based flow cytometric analysis (reference value: 3.69%); type: cell-based; conditions: hepg2, 10 h; procedure, shortened: as §1
HepG2 [9] = assay: Induction of apoptosis in TNFalpha-treated human HepG2 cells assessed as necrotic cells at 2 uM incubated for 10 hrs by FITC Annexin V and propidium iodide staining based flow cytometric analysis (reference value: 1.29%); type: cell-based; conditions: hepg2, 10 h; procedure, shortened: as §1
[10] = Toxicity in zebrafish embryo AB assessed as mortality at 0.5 uM incubated for 24 hrs; set-up: species or system Danio rerio; conditions: in vivo
Procedure, shortened: (§2)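 Wild-type AB zebrafish embryos (20 per condition), collected within 0.5 h of spawning, were exposed from 2 hpf to 0.5, 1 or 1.25 µM compound in fish water, with 0.1% DMSO as control. Embryos were observed and imaged every 24 h. Mortality was scored at 24 and 72 hpf and malformation rate at 72 hpf.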

[11] = Toxicity in zebrafish embryo AB assessed as mortality at 0.5 uM incubated for 72 hrs; set-up: species or system Danio rerio; conditions: in vivo; procedure, shortened: as §2
[12] = Toxicity in zebrafish embryo AB assessed as mortality at 0.125 uM incubated for 24 hrs; set-up: species or system Danio rerio; conditions: in vivo
[13] = Toxicity in zebrafish embryo AB assessed as induction of malformation at 0.5 to 1.25 uM incubated for 24 to 72 hrs; set-up: species or system Danio rerio; conditions: in vivo; procedure, shortened: as §2
[14] = Toxicity in zebrafish embryo AB assessed as mortality at 0.5 uM incubated for 72 hrs relative to control; set-up: species or system Danio rerio; conditions: in vivo, read-out: Activity; procedure, shortened: as §2
[15] = Toxicity in zebrafish embryo AB assessed as mortality at 0.125 uM incubated for 24 hrs relative to control; set-up: species or system Danio rerio; conditions: in vivo, read-out: Activity

## Cc1c(O)c(O)cc2c1CC=C1[C@@]2(C)CC[C@@]2(C)[C@@H]3C[C@](C)(C(=O)O)CC[C@]3(C)CC[C@]12C [DIHYDROCELASTROL]
[1]
  viability at 10 h, 2 µM: 85%
[2]
  Activity: Active
[3]; read-out: Kd
  Kd: 870 nM
HepG2 [4]
  inhibition: Active
[5]
  Activity: Active
HepG2 [6]
  Activity: Non-Toxic
HepG2 [7]
  Activity: 11.09%
HepG2 [8]
  Activity: 3.12%
HepG2 [9]
  Activity: 0.79%
[10]
  Activity: Toxic
[11]
  Activity: Toxic
[12]
  Activity: Toxic
[13]
  Activity: Toxic

## CC1=C(O)C(=O)C=C2C1=CC=C1[C@@]2(C)CC[C@@]2(C)[C@@H]3C[C@](C)(C(=O)OC(C)C)CC[C@]3(C)CC[C@]12C
[3]; read-out: Kd
  Kd: 520 nM
HepG2 [4]
  inhibition: Active

## COc1c(O)cc2c(c1C)CC=C1[C@@]2(C)CC[C@@]2(C)[C@@H]3C[C@](C)(C(=O)O)CC[C@]3(C)CC[C@]12C
[3]
  Kd: Not Active
HepG2 [4]
  inhibition: inactive

## COP(=O)(OC)[C@@H]1C=C2[C@@](C)(CC[C@@]3(C)[C@@H]4C[C@](C)(C(=O)O)CC[C@]4(C)CC[C@]23C)c2cc(O)c(O)c(C)c21
[3]
  Kd: Not Active
HepG2 [4]
  inhibition: inactive

## COC(=O)[C@]1(C)CC[C@]2(C)CC[C@]3(C)C4=CC=C5C(=CC(=O)C(O)=C5C)[C@]4(C)CC[C@@]3(C)[C@@H]2C1 [PRISTIMERIN]
[3]; read-out: Kd
  Kd: 960 nM
HepG2 [4]
  inhibition: Active

## Cc1c(O)c(O)cc2c1C(=O)C=C1[C@@]2(C)CC[C@@]2(C)[C@@H]3C[C@](C)(C(=O)O)CC[C@]3(C)CC[C@]12C
[3]; read-out: Kd
  Kd: 2690 nM
HepG2 [4]
  inhibition: inactive

## COC(=O)[C@]1(C)CC[C@]2(C)CC[C@]3(C)C4=CCc5c(cc(O)c(OC)c5C)[C@]4(C)CC[C@@]3(C)[C@@H]2C1
[3]
  Kd: Not Active

## CC1=C(O)C(=O)C=C2C1=CC=C1[C@@]2(C)CC[C@@]2(C)[C@@H]3C[C@](C)(C(=O)O)CC[C@]3(C)CC[C@]12C [CELASTROL]
[1]
  viability at 10 h, 2 µM: 62.9%
[2]
  Activity: Active
HepG2 [4]
  inhibition: Active
[5]
  Activity: Active
HepG2 [6]
  Activity: Toxic
HepG2 [7]
  Activity: 24.98%
HepG2 [8]
  Activity: 10.34%
HepG2 [9]
  Activity: 1.75%
[10]
  Activity: Toxic
[14]
  mortality at 72 h, 0.5 µM: 100%
[15]
  mortality at 24 h, 0.125 µM: 90%
[13]
  Activity: Toxic

## COC(=O)[C@]1(C)CC[C@]2(C)CC[C@]3(C)C4=CCc5c(cc(OC)c(OC)c5C)[C@]4(C)CC[C@@]3(C)[C@@H]2C1
[3]
  Kd: Not Active
HepG2 [4]
  inhibition: inactive

## CC1=C(O)C(=O)C=C2C1=CC=C1[C@@]2(C)CC[C@@]2(C)[C@@H]3C[C@](C)(C(=O)F)CC[C@]3(C)CC[C@]12C
[3]; read-out: Kd
  Kd: 720 nM
HepG2 [4]
  inhibition: Active

## COc1cc2c(c(C)c1O)CC=C1[C@@]2(C)CC[C@@]2(C)[C@@H]3C[C@](C)(C(=O)O)CC[C@]3(C)CC[C@]12C
[3]
  Kd: Not Active
HepG2 [4]
  inhibition: inactive

## CCOC1=C(C)C2=CC=C3[C@@](C)(CC[C@@]4(C)[C@@H]5C[C@](C)(C(=O)OC)CC[C@]5(C)CC[C@]34C)C2=CC1=O
[3]; read-out: Kd
  Kd: 4130 nM
HepG2 [4]
  inhibition: inactive

## CNC(=O)[C@]1(C)CC[C@]2(C)CC[C@]3(C)C4=CC=C5C(=CC(=O)C(O)=C5C)[C@]4(C)CC[C@@]3(C)[C@@H]2C1
[3]; read-out: Kd
  Kd: 800 nM
HepG2 [4]
  inhibition: Active

## Cc1c(O)c(O)cc2c1[C@H](CN)C=C1[C@@]2(C)CC[C@@]2(C)[C@@H]3C[C@](C)(C(=O)O)CC[C@]3(C)CC[C@]12C
[3]
  Kd: Not Active
HepG2 [4]
  inhibition: inactive

## CC(=O)C[C@@H]1C=C2[C@@](C)(CC[C@@]3(C)[C@@H]4C[C@](C)(C(=O)O)CC[C@]4(C)CC[C@]23C)c2cc(O)c(O)c(C)c21
[3]; read-out: Kd
  Kd: 3800 nM
HepG2 [4]
  inhibition: inactive

## COC(=O)[C@]1(C)CC[C@]2(C)CC[C@]3(C)C4=CCc5c(cc(OC)c(O)c5C)[C@]4(C)CC[C@@]3(C)[C@@H]2C1
[3]
  Kd: Not Active
HepG2 [4]
  inhibition: inactive

## Cc1c(O)c(O)cc2c1[C@H](C[N+](=O)[O-])C=C1[C@@]2(C)CC[C@@]2(C)[C@@H]3C[C@](C)(C(=O)O)CC[C@]3(C)CC[C@]12C
[3]; read-out: Kd
  Kd: 5560 nM
HepG2 [4]
  inhibition: inactive

## COc1cc2c(c(C)c1OC)CC=C1[C@@]2(C)CC[C@@]2(C)[C@@H]3C[C@](C)(C(=O)O)CC[C@]3(C)CC[C@]12C
[3]
  Kd: Not Active
HepG2 [4]
  inhibition: inactive

## CCNC(=O)[C@]1(C)CC[C@]2(C)CC[C@]3(C)C4=CC=C5C(=CC(=O)C(O)=C5C)[C@]4(C)CC[C@@]3(C)[C@@H]2C1
[1]
  viability at 10 h, 2 µM: 53.7%
[2]
  Activity: Active
[3]; read-out: Kd
  Kd: 830 nM
HepG2 [4]
  inhibition: Active
[5]
  Activity: Active
HepG2 [6]
  Activity: Toxic
HepG2 [7]
  Activity: 24%
HepG2 [8]
  Activity: 18.35%
HepG2 [9]
  Activity: 3.92%

## CCCNC(=O)[C@]1(C)CC[C@]2(C)CC[C@]3(C)C4=CC=C5C(=CC(=O)C(O)=C5C)[C@]4(C)CC[C@@]3(C)[C@@H]2C1
[3]; read-out: Kd
  Kd: 270 nM
HepG2 [4]
  inhibition: Active

## COC(=O)[C@]1(C)CC[C@]2(C)CC[C@]3(C)C4=CC=C5C(=CC(=O)C(OCC(F)F)=C5C)[C@]4(C)CC[C@@]3(C)[C@@H]2C1
[3]; read-out: Kd
  Kd: 3300 nM
HepG2 [4]
  inhibition: inactive

## Cc1c(O)c(O)cc2c1[C@H](c1cc[nH]c1)C=C1[C@@]2(C)CC[C@@]2(C)[C@@H]3C[C@](C)(C(=O)O)CC[C@]3(C)CC[C@]12C
[3]
  Kd: Not Active
HepG2 [4]
  inhibition: inactive

## CCOC(=O)[C@]1(C)CC[C@]2(C)CC[C@]3(C)C4=CC=C5C(=CC(=O)C(O)=C5C)[C@]4(C)CC[C@@]3(C)[C@@H]2C1
[3]; read-out: Kd
  Kd: 220 nM
HepG2 [4]
  inhibition: Active

## COC(=O)[C@]1(C)CC[C@]2(C)CC[C@]3(C)C4=CC=C5C(=CC(=O)C(OC)=C5C)[C@]4(C)CC[C@@]3(C)[C@@H]2C1
[3]; read-out: Kd
  Kd: 2940 nM
HepG2 [4]
  inhibition: inactive

## Cc1c(O)c(O)cc2c1[C@H](C)C=C1[C@@]2(C)CC[C@@]2(C)[C@@H]3C[C@](C)(C(=O)O)CC[C@]3(C)CC[C@]12C
[3]
  Kd: Not Active
HepG2 [4]
  inhibition: inactive
